# ChEMBL document CHEMBL1141552, “Synthesis and antitubercular activity of 7-(R)- and 7-(S)-methyl-2-nitro-6-(S)-(4-(trifluoromethoxy)benzyloxy)-6,7-dihydro-5H-imidazo[2,1-b][1,3]oxazines, analogues of PA-824” (Bioorg Med Chem Lett, 2008)
# Experiments:
# [1] = Aqueous solubility of the compound; assay type: physicochemical
# How it was run: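 Excess solid (3–5 mg) shaken in 0.5 mL water for 3 days, then centrifuged at 10,000g for 5 min. Supernatant diluted in water and analysed by LC/MS with UV peak area at 310 nm. Concentration read from a previously determined calibration curve, corrected for dilution.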
# [2] = test system: Mycobacterium tuberculosis; assay: Antitubercular activity against Mycobacterium tuberculosis H37Rv by oxygen depletion assay; assay type: functional
# How it was run: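 Early-log Mtb cultures in Dubos broth were diluted 100-fold and sealed at a 0.5 head-space ratio, then stirred for 20 days to reach NRP-2. The cells were handled anaerobically and exposed to 1.95–500 μM drug in two-fold dilutions for 7 days at 37°C. After three washes, the cells were spotted on 7H11 agar for 3 weeks. MAC was taken as the concentration giving 90% reduction in visible growth.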
# [3] = test system: Mycobacterium tuberculosis; assay: Antitubercular activity against Mycobacterium tuberculosis H37Rv under aerobic conditions; assay type: functional
# How it was run: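 Broth dilution MIC99 against Mtb H37Rv (ATCC 27294) and its H37Rv mutants under aerobic conditions. Compound stocks were made in DMSO at 20 mM.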
SMILES,solubility [1] [µg/mL],MAC [2] [µM],MIC [3] [µM]
C[C@H]1Oc2nc([N+](=O)[O-])cn2C[C@@H]1OCc1ccc(OC(F)(F)F)cc1,10.3,8,0.2
C[C@@H]1Oc2nc([N+](=O)[O-])cn2C[C@@H]1OCc1ccc(OC(F)(F)F)cc1,9.89,16,0.2
O=[N+]([O-])c1cn2c(n1)OC[C@@H](OCc1ccc(OC(F)(F)F)cc1)C2 [PRETOMANID],10.2,8,0.4
